According to ChEMBL document CHEMBL1145014, “8-Aza-immucillins as transition-state analogue inhibitors of purine nucleoside phosphorylase and nucleoside hydrolases” (J Med Chem, 2003):

What was measured:
[1] = Inhibitory activity of compound against […] inosine-adenosine-guanosine nucleoside hydrolase (IAG-NH) from Trypanosoma brucei
Method in brief: (§1)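 Values are inhibition constants (Ki) against the nucleoside hydrolases: nonspecific inosine-uridine NH from *Crithidia fasciculata* and purine-specific inosine-adenosine-guanosine NH from *Trypanosoma brucei brucei*.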

[2] = Inhibitory activity of compound against inosine-uridine nucleoside hydrolase (IU-NH) from crithidia fasciculata; method in brief: as §1
[3] = biological target: T1, Purine nucleoside phosphorylase (Bos taurus, UniProt P55859); assay: Inhibitory activity of compound against bovine purine nucleoside phosphorylase (PNP)
T1 sequence (P55859 whole entry): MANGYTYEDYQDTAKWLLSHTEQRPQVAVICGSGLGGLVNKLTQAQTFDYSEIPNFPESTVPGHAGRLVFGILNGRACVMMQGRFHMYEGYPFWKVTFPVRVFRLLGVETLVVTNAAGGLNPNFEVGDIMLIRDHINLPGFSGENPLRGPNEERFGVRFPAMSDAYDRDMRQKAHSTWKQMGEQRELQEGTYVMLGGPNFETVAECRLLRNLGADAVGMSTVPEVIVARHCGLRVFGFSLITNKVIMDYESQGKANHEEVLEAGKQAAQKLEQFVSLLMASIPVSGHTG

[4] = biological target: T2, Purine nucleoside phosphorylase (Homo sapiens, UniProt P00491); assay: Inhibitory activity of compound against human purine nucleoside phosphorylase (PNP)
T2 sequence (P00491 whole entry): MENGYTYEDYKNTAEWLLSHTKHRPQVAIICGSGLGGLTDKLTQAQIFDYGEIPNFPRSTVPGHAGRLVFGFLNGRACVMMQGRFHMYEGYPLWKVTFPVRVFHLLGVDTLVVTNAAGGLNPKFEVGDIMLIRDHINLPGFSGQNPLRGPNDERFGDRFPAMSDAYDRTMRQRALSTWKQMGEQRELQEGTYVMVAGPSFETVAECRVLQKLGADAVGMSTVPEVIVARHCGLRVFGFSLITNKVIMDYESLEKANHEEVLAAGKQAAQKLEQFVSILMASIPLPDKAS

[5] = biological target: T3, Purine nucleoside phosphorylase (Bos taurus) (UniProt P55859)
T3 sequence (whole entry): T1 sequence (P55859 whole entry)

[6] = biological target: T4, Purine nucleoside phosphorylase (Homo sapiens) (UniProt P00491)
T4 sequence (whole entry): T2 sequence (P00491 whole entry)

Row | SMILES | Ki [1] [nM] | Ki [2] [nM] | Ki [3] [nM] | Ki [4] [nM] | K6 [5] [s⁻¹] | K6 [6] [s⁻¹]
1 | Nc1[nH]cnc2c(C3N[C@H](CO)[C@H](O)[C@@H]3O)cnc1-2 (stereo partly specified) | 0.9 | 7.2 |  |  |  | 
2 | NC(=O)c1[nH]nc(C2N[C@H](CO)[C@H](O)[C@@H]2O)c1N (stereo partly specified) | 3700 | 4800 | 0.06 | 0.096 | 0.019 | 
3 | NC(=O)c1[nH]cc(C2N[C@H](CO)[C@H](O)[C@@H]2O)c1N (stereo partly specified) | 23 | 3 |  |  |  | 
4 | O=c1[nH]cnc2c([C@@H]3N[C@H](CO)[C@@H](O)[C@H]3O)c[nH]c12 [FORODESINE] | 24 | 42 | 0.023 |  | 4e-05 | 0.0015
5 | OC[C@H]1N[C@@H](c2n[nH]c3c(O)ncnc23)[C@H](O)[C@@H]1O | 13900 | 1600 | 0.042 | 0.104 | 0.021 | 0.013
6 | Nc1ncnc2c(C3N[C@H](CO)[C@H](O)[C@@H]3O)n[nH]c12 (stereo partly specified) | 14000 | 150 |  |  |  | 
7 | Nc1nc2c([C@@H]3N[C@H](CO)[C@@H](O)[C@H]3O)c[nH]c2c(=O)[nH]1 |  |  | 0.03 | 0.029 | 0.00019 | 0.0015
